In ChEMBL document CHEMBL3813699, “Structure-Activity Relationships of a Diverse Class of Halogenated Phenazines That Targets Persistent, Antibiotic-Tolerant Bacterial Biofilms and Mycobacterium tuberculosis” (J Med Chem, 2016):
Converted amounts (≈) assume the structure as drawn.

Legend:
Staphylococcus aureus [1] = assay: Antibiofilm activity against methicillin-resistant Staphylococcus aureus isolate 2 assessed as biofilm eradication incubated for 24 hrs by CBD assay; format: functional; conditions: for MBC: Staphylococcus aureus, isolate 2, 24 h
Method in brief: (§1)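 Calgary Biofilm Device: pegs inoculated with mid-log culture diluted 1,000-fold in TSB + 0.5% glucose, 24 h 37 °C; washed pegs challenged with 2-fold dilutions 24 h 37 °C; pegs moved to fresh TSBG 24 h; MBEC = lowest concentration leaving no turbidity; 2–6 independent experiments.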

[2] = Induction of hemolysis in human RBC at 200 uM incubated for 1 hr; format: cell-based, Erythrocyte; conditions: red blood cells, read-out: Activity
Method in brief: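 Human RBCs (EDTA), washed three times in Tris-buffered saline pH 7.2; 2% hRBC with compound at final 200 µM, 1 h 37 °C; supernatant OD405; % hemolysis relative to DMSO (0%) and Triton X (100%).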

Staphylococcus aureus [3] = assay: Antibacterial activity against methicillin-resistant Staphylococcus aureus clinical isolate 2 incubated for 16 to 18 hrs by broth microdilution method; format: functional
Staphylococcus aureus [4] = assay: Antibacterial activity against methicillin-resistant Staphylococcus aureus BAA-44 incubated for 16 to 18 hrs by broth microdilution method; format: functional
Staphylococcus aureus [5] = assay: Antibacterial activity against methicillin-resistant Staphylococcus aureus BAA-1707 incubated for 16 to 18 hrs by broth microdilution method; format: functional
[6] = test system: Staphylococcus epidermidis; assay: Antibacterial activity against methicillin-resistant Staphylococcus epidermidis ATCC 35984 incubated for 16 to 18 hrs by broth microdilution method; format: functional
Enterococcus faecium = assay: Antibacterial activity against vancomycin-resistant Enterococcus faecium ATCC 700221 incubated for 16 to 18 hrs by broth microdilution method; format: functional
[7] = test system: Staphylococcus epidermidis; assay: Antibacterial activity against Staphylococcus epidermidis ATCC 12228 incubated for 16 to 18 hrs by broth microdilution method; format: functional
Staphylococcus aureus [8] = assay: Antibacterial activity against methicillin-resistant Staphylococcus aureus clinical isolate 2 incubated for 16 hrs by broth microdilution method in presence of Cu2+; format: functional; conditions: isolate 2, 16 h
Staphylococcus aureus [9] = assay: Antibacterial activity against methicillin-resistant Staphylococcus aureus clinical isolate 2 incubated for 16 hrs by broth microdilution method; format: functional; conditions: isolate 2, 16 h
Staphylococcus aureus [10] = assay: Antibiofilm activity against methicillin-resistant Staphylococcus aureus BAA-1707 assessed as biofilm eradication incubated for 24 hrs by CBD assay; format: functional; method in brief: as §1
Staphylococcus aureus [11] = assay: Antibacterial activity against methicillin-resistant Staphylococcus aureus clinical isolate 2 incubated for 16 hrs by broth microdilution method in presence of Fe2+; format: functional; conditions: isolate 2, 16 h
[12] = test system: Mycobacterium tuberculosis; assay: Antibacterial activity against Mycobacterium tuberculosis H37Ra ATCC 25177 after 7 days by two-fold serial dilution method; format: functional; conditions: H37Ra ATCC 25177, 168 h
HeLa = assay: Cytotoxicity against human HeLa cells after 24 hrs by LDH release assay; format: cell-based
Method in brief: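 HeLa in DMEM + 10% FBS, 37 °C 5% CO2, at 70–80% confluence treated with 25, 50, 100 µM for 24 h; DMSO vehicle; Triton X-100 2% v/v max-LDH control, medium-only negative; supernatant with LDH reaction mix 30 min room temperature, stopped, absorbance 490 nm.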

[13] = test system: Staphylococcus epidermidis; assay: Antibacterial activity against methicillin-resistant Staphylococcus epidermidis ATCC 35984 assessed as biofilm eradication incubated for 24 hrs by CBD assay; format: functional; method in brief: as §1

SMILES	MBEC (Staphylococcus aureus [1]) [µM]	MBC (Staphylococcus aureus [1]) [µM]	hemolysis at 1 h, 200 µM [2] [%]	MIC (Staphylococcus aureus [3]) [µM]	MIC (Staphylococcus aureus [4]) [µM]	MIC (Staphylococcus aureus [5]) [µM]	MIC [6] [µM]	MIC (Enterococcus faecium) [µM]	MIC [7] [µM]	MIC (Staphylococcus aureus [8]) [µM]	MIC (Staphylococcus aureus [9]) [µM]	MBEC (Staphylococcus aureus [10]) [µM]	MBC (Staphylococcus aureus [10]; Staphylococcus aureus, BAA-1707, 24 h) [µM]	MIC (Staphylococcus aureus [11]) [µM]	MIC [12] [µM]	IC50 (HeLa) [µM]	MBEC [13] [µM]	MBC ([13]; Staphylococcus epidermidis, ATCC 35984, 24 h) [µM]
NC(=O)c1cnccn1 [PYRAZINAMIDE]	>2000	> 2000																
Oc1c(Cl)cc(Cl)c2nc3ccccc3nc12	>1000	62.5 (≈ 16.6 µg/mL)	≤ 1	3.13 (≈ 0.83 µg/mL)	3.13 (≈ 0.83 µg/mL)	3.13 (≈ 0.83 µg/mL)	3.13 (≈ 0.83 µg/mL)	12.5 (≈ 3.31 µg/mL)	3.13 (≈ 0.83 µg/mL)									
Oc1c(Br)cc(Br)c2nc3cc4ccccc4cc3nc12	>200	200 (≈ 80.8 µg/mL)	≤ 1	> 100	75 (≈ 30.3 µg/mL)	50 (≈ 20.2 µg/mL)			12.5 (≈ 5.05 µg/mL)									
Oc1cccc2nc3cc(Cl)c(Cl)cc3nc12				> 100			> 100	> 100	> 100									
CCCCCCCCCC(=O)N[C@@H](Cc1c[nH]c2ccccc12)C(=O)N[C@@H](CC(N)=O)C(=O)N[C@@H](CC(=O)O)C(=O)N[C@@H]1C(=O)NCC(=O)N[C@@H](CCCN)C(=O)N[C@@H](CC(=O)O)C(=O)N[C@H](C)C(=O)N[C@@H](CC(=O)O)C(=O)NCC(=O)N[C@H](CO)C(=O)N[C@@H]([C@H](C)CC(=O)O)C(=O)N[C@@H](CC(=O)c2ccccc2N)C(=O)O[C@@H]1C [DAPTOMYCIN]	>2000	62.5 (≈ 101 µg/mL)			18.8 (≈ 30.5 µg/mL)	3.13 (≈ 5.07 µg/mL)	12.5 (≈ 20.3 µg/mL)		6.25 (≈ 10.1 µg/mL)	12.5	6.25 (≈ 10.1 µg/mL)	>2000	125 (≈ 203 µg/mL)	6.25				
Cc1nc2c(I)cc(I)c(O)c2nc1C		93.8 (≈ 40 µg/mL)	1.2					6.25 (≈ 2.66 µg/mL)	2.35 (≈ 1 µg/mL)		1.17 (≈ 0.498 µg/mL)				> 50	> 100	125	23.5 (≈ 10 µg/mL)
C=CCc1cc(Br)c2nc3cc(Br)c(Br)cc3nc2c1O				> 100				> 100	> 100									
